{"source": "ChEMBL document CHEMBL5390308", "about": "“Stapling Amantadine to Melanostatin Neuropeptide: Discovery of Potent Positive Allosteric Modulators of the D2 Receptors” (ACS Med Chem Lett, 2023)", "key": {"[1]": {"target": "T1, D(2) dopamine receptor (Homo sapiens, UniProt P14416)", "T1 sequence (P14416 whole entry)": "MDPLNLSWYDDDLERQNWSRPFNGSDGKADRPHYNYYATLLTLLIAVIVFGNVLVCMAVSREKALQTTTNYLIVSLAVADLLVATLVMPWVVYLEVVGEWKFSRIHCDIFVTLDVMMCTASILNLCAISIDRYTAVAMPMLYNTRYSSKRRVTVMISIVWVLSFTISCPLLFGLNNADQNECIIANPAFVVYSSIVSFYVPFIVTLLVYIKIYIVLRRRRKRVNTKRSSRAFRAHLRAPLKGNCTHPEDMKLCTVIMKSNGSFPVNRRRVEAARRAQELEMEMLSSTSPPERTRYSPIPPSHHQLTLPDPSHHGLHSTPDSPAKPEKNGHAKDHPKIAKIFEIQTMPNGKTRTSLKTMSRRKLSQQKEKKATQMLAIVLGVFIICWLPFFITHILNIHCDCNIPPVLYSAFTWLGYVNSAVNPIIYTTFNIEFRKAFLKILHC", "assay": "(§1) Positive allosteric modulator activity at human dopamine D2 receptor expressed in CHO cells assessed as fold increase in dopamine potentiation by measuring reduction of forskolin-stimulated cAMP level at 0.01 nM preincubated for 10 mins followed by forskolin addition measured after 5 mins in presence of dopamine by HTRF assay", "format": "functional, cell-based", "conditions": "filed as positive allosteric modulator, time 15.0 min", "how_it_was_run": "(§2)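 Dopamine concentration–response curves run alone or with a fixed compound concentration (0.01 or 1 nM) in human D2R-expressing CHO cells. Forskolin-stimulated cAMP inhibition read by HTRF. Dopamine EC50 and Emax derived from the curves. Three independent experiments in duplicate, mean ± SD.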"}, "[2]": {"target": "T1, D(2) dopamine receptor", "assay": "Positive allosteric modulator activity at human dopamine D2 receptor expressed in CHO cells assessed as reduction in forskolin-stimulated cAMP level preincubated for 10 mins followed by forskolin addition measured after 5 mins in presence of dopamine by HTRF assay (reference value: 87.08 +/- 24.87 nM)", "format": "functional, cell-based", "how_it_was_run": "as §2"}, "[3]": {"target": "T1, D(2) dopamine receptor", "assay": "Agonist activity at human dopamine D2 receptor expressed in CHO cells assessed as reduction in forskolin-stimulated cAMP level at 1 to 1000 nM preincubated for 10 mins followed by forskolin addition measured after 5 mins by HTRF assay", "format": "functional, cell-based", "conditions": "dose 1-1000 nM, time 15.0 min", "how_it_was_run": "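Agonist mode, without dopamine, in CHO cells expressing human D2R. Compound tested at 1 nM to 1 μM, with dopamine as positive control. Read-out is inhibition of forskolin-stimulated cAMP accumulation by HTRF. Mean ± standard deviation of three independent measurements.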"}, "[4]": {"target": "T1, D(2) dopamine receptor", "assay": "Positive allosteric modulator activity at human dopamine D2 receptor expressed in CHO cells assessed as reduction in forskolin-stimulated cAMP level at 1 nM preincubated for 10 mins followed by forskolin addition measured after 5 mins in presence of dopamine by HTRF assay", "format": "functional, cell-based", "conditions": "time 15.0 min", "how_it_was_run": "as §2"}, "[5]": {"target": "T1, D(2) dopamine receptor", "assay": "(§3) Positive allosteric modulator activity at human dopamine D2 receptor expressed in CHO cells assessed as reduction in forskolin-stimulated cAMP level by measuring maximum efficacy at 0.01 nM preincubated for 10 mins followed by forskolin addition measured after 5 mins in presence of dopamine by HTRF assay relative to control", "format": "functional, cell-based", "conditions": "filed as positive allosteric modulator, time 15.0 min", "how_it_was_run": "as §2"}, "[6]": {"test_system": "SH-SY5Y", "assay": "Neurotoxicity in human SH-SY5Y cells at 200 uM incubated for 48 hrs by MTT assay", "format": "functional, cell-based", "how_it_was_run": "(§4)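 SH-SY5Y neuroblastoma cells differentiated 6 days with retinoic acid and TPA. Exposed 48 h to compound at 200 μM dissolved in DMSO (0.5% final), with 6-OHDA at 125 μM in PBS as positive control. MTT reduction read-out as % of control. 14–16 wells from 4 independent experiments, mean ± SD; ANOVA with Tukey post hoc test.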"}, "[7]": {"target": "T1, D(2) dopamine receptor", "assay": "Positive allosteric modulator activity at human dopamine D2 receptor expressed in CHO cells assessed as reduction in forskolin-stimulated cAMP level at 0.01 nM preincubated for 10 mins followed by forskolin addition measured after 5 mins in presence of dopamine by HTRF assay relative to control", "format": "functional, cell-based", "design": "scale not given: the % may be the effect or the level left", "conditions": "time 15.0 min", "how_it_was_run": "(§5)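 CHO cells expressing human D2R, assayed in the presence of 0.1 μM dopamine. Compounds screened between 0.01 nM and 10 μM. Inhibition of forskolin-stimulated cAMP measured by HTRF and expressed as % increase over the 0.1 μM dopamine effect. Mean ± SD of three independent measurements; Student's t-test, p < 0.05.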"}, "[8]": {"assay": "Neurotoxicity in human SH-SY5Y cells at 125 uM incubated for 48 hrs by MTT assay relative to control", "format": "functional", "how_it_was_run": "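SH-SY5Y cells pre-differentiated 6 days with retinoic acid and TPA. 6-OHDA freshly prepared in sterile PBS, tested at 125 μM for 48 h; DMSO-solubilised test agents were run alongside (DMSO 0.5% final). Viability read by MTT reduction, expressed as % of control. 14–16 wells, 4 independent experiments; ANOVA with Tukey post hoc versus control.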"}, "[9]": {"target": "T1, D(2) dopamine receptor", "assay": "as §3, with “10” for “0.01”", "format": "functional, cell-based", "design": "scale not given: the % may be the effect or the level left", "conditions": "time 15.0 min", "how_it_was_run": "as §5"}, "[10]": {"assay": "Lipophilicity, logP of the compound in Octan-1-ol/water by shake-flask method", "format": "physicochemical"}, "[11]": {"target": "T1, D(2) dopamine receptor", "assay": "as §3, with “1” for “0.01”", "format": "functional, cell-based", "conditions": "filed as positive allosteric modulator, time 15.0 min", "how_it_was_run": "as §2"}, "[12]": {"target": "T1, D(2) dopamine receptor", "assay": "as §1, with “1” for “0.01”", "format": "functional, cell-based", "conditions": "filed as positive allosteric modulator, time 15.0 min", "how_it_was_run": "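CHO cells stably expressing human D2R. Dopamine concentration–response curves were run with or without modulator at a fixed concentration. D2R activation was read as inhibition of forskolin-stimulated cAMP accumulation by HTRF. The fold shift was derived from DA EC50 values, with Emax also fitted. Three independent experiments, each in duplicate, mean ± SD.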"}, "[13]": {"target": "T1, D(2) dopamine receptor", "assay": "Positive allosteric modulator activity at human dopamine D2 receptor expressed in CHO cells assessed as reduction in forskolin-stimulated cAMP level at 0.01 nM preincubated for 10 mins followed by forskolin addition measured after 5 mins in presence of dopamine by HTRF assay", "format": "functional, cell-based", "conditions": "time 15.0 min", "how_it_was_run": "as §5"}, "[14]": {"assay": "Neurotoxicity in human SH-SY5Y cells at 200 uM incubated for 48 hrs by MTT assay relative to control", "format": "functional", "how_it_was_run": "as §4"}}, "note": "Activity calls are given as the source filed them. No cut-off for these calls is given here. Where a SMILES comes first, the peptide text is derived from it."}
{"smiles": "CC(C)C[C@H](NC(=O)[C@@H]1CCCN1)C(=O)NCC(=O)NC12CC3CC(CC(C3)C1)C2", "values": [{"measurement": "fold change (FC)", "setting": "[1]", "result": 3.3}, {"measurement": "EC50", "setting": "[2]", "result": 0.0264, "unit": "µM"}, {"measurement": "Activity", "setting": "[3]", "result": "inactive"}, {"measurement": "Activity", "setting": "[4]", "result": "inactive"}, {"measurement": "Emax", "setting": "[5]", "result": 100, "unit": "%"}, {"measurement": "Activity", "setting": "[6]", "result": "inactive"}, {"measurement": "Activity", "setting": "[7]", "result": 10.3, "unit": "%"}]}
{"smiles": "NCCc1cc(O)c(O)cc1O", "note": "[OXIDOPAMINE]", "values": [{"measurement": "Activity", "setting": "[8]", "result": 58.27, "unit": "%"}]}
{"smiles": "CC(C)C[C@H](NC(=O)[C@@H]1CCCN1)C(=O)NCC(N)=O", "note": "(H-Pro-Leu-Gly-NH2)", "values": [{"measurement": "Activity", "setting": "[9]", "result": 31.9, "unit": "%"}, {"measurement": "logP", "setting": "[10]", "result": -0.56}, {"measurement": "Emax", "setting": "[11]", "result": 100, "unit": "%"}, {"measurement": "fold change (FC)", "setting": "[12]", "result": 3.7}, {"measurement": "Activity", "setting": "[13]", "result": "inactive"}, {"measurement": "Activity", "setting": "[14]", "result": 94.09, "unit": "%"}]}
{"smiles": "CC(C)C[C@H](NC(=O)[C@@H]1CCCN1C(=O)OC(C)(C)C)C(=O)NCC(=O)NC12CC3CC(CC(C3)C1)C2", "values": [{"measurement": "fold change (FC)", "setting": "[1]", "result": 4.9}, {"measurement": "logP", "setting": "[10]", "result": 2.62}, {"measurement": "EC50", "setting": "[2]", "result": 0.0178, "unit": "µM"}, {"measurement": "Activity", "setting": "[14]", "result": 89.73, "unit": "%"}, {"measurement": "Activity", "setting": "[3]", "result": "inactive"}, {"measurement": "Activity", "setting": "[4]", "result": "inactive"}, {"measurement": "Emax", "setting": "[5]", "result": 100, "unit": "%"}, {"measurement": "Activity", "setting": "[7]", "result": 15.3, "unit": "%"}]}
